Test results: PMC4688279 (Prostaglandins & other lipid mediators, 2015)
Values joined by “and” are separate entries in the source; they are usually repeats but may differ in a detail not shown here. Equal values may be shown once. Read-outs that look alike come from different tables or passages of the source.

What was measured:
[1] = test system: Caco-2 cells; experiment: Caco-2 transwell model of in vitro intestinal absorption; assay type: in vitro ADME, human; details: after 6 hours of incubation
[2] = test system: primary rat hepatocytes; experiment: Metabolic stability in primary rat hepatocytes; assay type: in vitro ADME; details: for initially added TPPU remaining intact: after 20 hours, n=6
Summary of the method: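 Rat hepatocytes were isolated by portal-vein perfusion with oxygenated 2 mM EDTA buffer (37°C, 40 mL/min, 45 min), then purified on a 58% Percoll gradient (800 × g, 5 min). 1×10^5 cells were plated and allowed to attach for 4 h. Test compound (1 or 10 μM) was added in DMEM, 0.1% DMSO final; n=6. One medium aliquot was frozen directly. The other was deconjugated with glucuronidase (10.000 U/mL) and sulfatase (700 U/mL) in acetate buffer, pH 5.0, for 24 h.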

[3] = Chemical stability of TPPU in drinking water; assay type: physicochemical; details: 0.2% PEG400 in water, 8 days, plastic water bottles
[4] = assay type: in vivo; details: rat
[5] = test system: mice sEH; details: read-out: IC50 sEH; cited from earlier work
[6] = mice, cited from earlier work; for Cmax: read-out: Cmax in blood
[7] = mice, three weeks drinking water, cited from earlier work
[8] = cynomolgus monkeys, single oral dose 0.3 mg/kg; cited from earlier work
[9] = test system: human sEH; details: read-out: IC50 sEH; cited from earlier work
[10] = test system: rat sEH; details: read-out: IC50 sEH; cited from earlier work

Question: With `CCC(=O)N1CCC(NC(=O)Nc2ccc(OC(F)(F)F)cc2)CC1` [TPPU] as the molecule, how does the “added amount detected on the basolateral side” value [1] read?
Answer: The value was 66%.

Question: What about the “recovery of TPPU after glucuronidase/sulfatase treatment of the medium” value ([2]; 1 μM TPPU) of the same molecule?
Answer: Its value is 93 ± 9.3%.

Question: What about the “initially added TPPU remaining intact” value ([2]; 1 μM TPPU) of the same molecule?
Answer: The value was 87 ± 3.5%.

Question: What about the “recovery of TPPU after glucuronidase/sulfatase treatment of the medium” value ([2]; 10 μM TPPU) of the same molecule?
Answer: The value was 90 ± 5.9%.

Question: What about the “initially added TPPU remaining intact” value ([2]; 10 μM TPPU) of the same molecule?
Answer: The value was 90 ± 1.6% and 90%.

Question: What about the “recovery in drinking water (chemical stability)” value ([3]; 0.2 mg/L) of the same molecule?
Answer: Its value is 103 ± 3.2%.

Question: And the “recovery in drinking water (chemical stability)” value ([3]; 10 mg/L)?
Answer: The value was 109 ± 4.9%.

Question: And the distribution into brain ([4]; drinking water, day 8)?
Answer: The distribution into brain was “A significant portion also crosses the blood brain barrier”.

Question: What about the “liver tissue level in comparison to heart tissue” value ([4]; group with the highest TPPU concentration, day 8) of the same molecule?
Answer: Its value is “about 3.5 fold”.

Question: And the IC50 [5]?
Answer: The IC50 was 6 nM.

Question: And the bioavailability ([6]; oral gavage 0.1–3 mg/kg, based on AUC)?
Answer: The bioavailability was 31–41%.

Question: What about the Cmax ([6]; single dose p.o. 0.1 mg/kg) of the same molecule?
Answer: Its Cmax is 270 nM.

Question: And the Cmax ([6]; single dose p.o. 0.3 mg/kg)?
Answer: Its Cmax is 1700 nM.

Question: And the plasma level ([7]; 0.2 mg/kg BW daily)?
Answer: Its plasma level is 610 ± 130 nM.

Question: And the plasma level ([7]; 0.6 mg/kg BW daily)?
Answer: Its plasma level is 1800 ± 445 nM.

Question: What about the Cmax [8] of the same molecule?
Answer: Its Cmax is 700 ± 600 nM.

Question: What about the IC50 [10] of the same molecule?
Answer: The IC50 was […].
